The record followed here is ChEMBL document CHEMBL5321266, “Discovery of a Series of Indane-Containing NBTIs with Activity against Multidrug-Resistant Gram-Negative Pathogens” (ACS Med Chem Lett, 2023).

Converted amounts (≈) assume the structure as drawn.

In one series the test system is Acinetobacter baumannii. Put plainly: Antibacterial activity against Acinetobacter baumannii ATCC 19606 incubated for 20 to 24 hrs by CLSI based broth microdilution method. The following applies: time 20-24 hrs. It counts as functional. (In broth dilution the organism is exposed to a series of concentrations in liquid medium.)
In the next series the test system is Klebsiella pneumoniae. Put plainly: Antibacterial activity against Klebsiella pneumoniae ATCC BAA-1705 incubated for 20 to 24 hrs by CLSI based broth microdilution method. Type of series: functional. The note with it: time 20-24 hrs.
Series [1] has as its target Voltage-gated inwardly rectifying potassium channel KCNH2 (Homo sapiens, UniProt Q12809). Briefly: Inhibition of human ERG expressed in CHO cells by automated path clamp method. Type of series: toxicity, cell-based. The note with it: for inhibition (INH): human, cho. The essentials:
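Patch-clamp electrophysiology on the hERG ion channel, recorded at 37 °C; the IC₅₀ was determined.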

Series [2] has as its target T1, DNA gyrase (Escherichia coli, UniProt P0AES4+P0AES6). Briefly: Inhibition of Escherichia coli DNA gyrase ATPase activity incubated for 80 mins. Type of series: protein-complex assay.
A further series concerns Pseudomonas aeruginosa. Put plainly: Antibacterial activity against Pseudomonas aeruginosa ATCC 27853 incubated for 20 to 24 hrs by CLSI based broth microdilution method. Type of series: functional. The following applies: time 20-24 hrs.
Another series has as its system Escherichia coli. Put plainly: Antibacterial activity against Escherichia coli ATCC 25922 incubated for 20 to 24 hrs by CLSI based broth microdilution method. It counts as functional. The following applies: time 20-24 hrs.
In series [3] the target is DNA topoisomerase 2-alpha (Homo sapiens, UniProt P11388). Put plainly: Inhibition of human topoisomerase 2 alpha decatenation activity using kDNA as substrate preincubated for 5 mins followed by enzyme addition and measured after 1 hr by agarose gel electrophoresis.
DNA topoisomerase 2-alpha, sequence (P11388 whole entry): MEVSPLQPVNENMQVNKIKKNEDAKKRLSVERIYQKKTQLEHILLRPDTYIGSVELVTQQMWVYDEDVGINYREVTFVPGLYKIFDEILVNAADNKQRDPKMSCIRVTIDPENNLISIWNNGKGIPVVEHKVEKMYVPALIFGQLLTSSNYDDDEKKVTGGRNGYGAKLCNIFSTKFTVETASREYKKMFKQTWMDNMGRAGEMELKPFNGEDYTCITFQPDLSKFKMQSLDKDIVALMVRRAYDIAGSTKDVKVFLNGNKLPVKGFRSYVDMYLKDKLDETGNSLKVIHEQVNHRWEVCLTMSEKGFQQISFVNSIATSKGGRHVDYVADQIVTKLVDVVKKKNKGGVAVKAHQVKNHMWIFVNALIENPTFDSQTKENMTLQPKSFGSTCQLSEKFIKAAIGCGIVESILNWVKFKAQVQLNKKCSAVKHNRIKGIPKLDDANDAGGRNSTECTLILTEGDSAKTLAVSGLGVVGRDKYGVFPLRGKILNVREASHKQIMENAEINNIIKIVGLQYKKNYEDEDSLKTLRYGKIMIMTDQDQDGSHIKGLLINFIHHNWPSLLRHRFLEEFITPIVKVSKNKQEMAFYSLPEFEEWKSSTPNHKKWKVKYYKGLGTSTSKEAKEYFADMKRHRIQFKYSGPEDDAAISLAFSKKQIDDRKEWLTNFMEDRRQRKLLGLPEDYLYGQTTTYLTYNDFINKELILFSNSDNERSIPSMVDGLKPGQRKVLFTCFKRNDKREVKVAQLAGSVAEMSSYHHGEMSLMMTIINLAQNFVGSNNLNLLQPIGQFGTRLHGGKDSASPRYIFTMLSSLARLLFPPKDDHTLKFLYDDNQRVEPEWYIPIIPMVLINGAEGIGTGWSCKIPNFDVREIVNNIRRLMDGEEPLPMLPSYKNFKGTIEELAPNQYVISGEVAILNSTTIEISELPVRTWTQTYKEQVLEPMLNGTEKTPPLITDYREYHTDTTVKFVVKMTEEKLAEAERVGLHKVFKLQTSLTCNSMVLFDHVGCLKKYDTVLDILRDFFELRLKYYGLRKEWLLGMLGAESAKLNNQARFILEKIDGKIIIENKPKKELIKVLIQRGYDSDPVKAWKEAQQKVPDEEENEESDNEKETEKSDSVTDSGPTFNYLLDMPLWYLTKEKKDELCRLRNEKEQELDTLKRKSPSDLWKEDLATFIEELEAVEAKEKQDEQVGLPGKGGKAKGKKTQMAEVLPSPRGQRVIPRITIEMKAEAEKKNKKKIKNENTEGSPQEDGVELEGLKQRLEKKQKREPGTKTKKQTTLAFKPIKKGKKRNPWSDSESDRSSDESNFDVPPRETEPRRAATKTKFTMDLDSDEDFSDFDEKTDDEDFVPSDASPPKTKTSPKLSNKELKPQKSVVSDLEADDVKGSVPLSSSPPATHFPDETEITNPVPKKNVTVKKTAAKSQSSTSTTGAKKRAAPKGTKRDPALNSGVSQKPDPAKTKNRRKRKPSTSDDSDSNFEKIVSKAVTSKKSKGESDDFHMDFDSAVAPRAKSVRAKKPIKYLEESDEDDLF
In series [4] the target is T1, DNA gyrase. Briefly: Inhibition of Escherichia coli DNA gyrase supercoiling activity using relaxed pBR322 DNA as substrate preincubated for 5 mins followed by enzyme addition and measured after 1 hr by agarose gel electrophoresis. It counts as protein-complex assay.
Series [5] can be described thus: Inhibition of Escherichia coli topoisomerase 4 decatenation activity using kDNA as substrate preincubated for 5 mins followed by enzyme addition and measured after 1 hr by agarose gel electrophoresis method.

Voltage-gated inwardly rectifying potassium channel KCNH2, sequence (Q12809 whole entry): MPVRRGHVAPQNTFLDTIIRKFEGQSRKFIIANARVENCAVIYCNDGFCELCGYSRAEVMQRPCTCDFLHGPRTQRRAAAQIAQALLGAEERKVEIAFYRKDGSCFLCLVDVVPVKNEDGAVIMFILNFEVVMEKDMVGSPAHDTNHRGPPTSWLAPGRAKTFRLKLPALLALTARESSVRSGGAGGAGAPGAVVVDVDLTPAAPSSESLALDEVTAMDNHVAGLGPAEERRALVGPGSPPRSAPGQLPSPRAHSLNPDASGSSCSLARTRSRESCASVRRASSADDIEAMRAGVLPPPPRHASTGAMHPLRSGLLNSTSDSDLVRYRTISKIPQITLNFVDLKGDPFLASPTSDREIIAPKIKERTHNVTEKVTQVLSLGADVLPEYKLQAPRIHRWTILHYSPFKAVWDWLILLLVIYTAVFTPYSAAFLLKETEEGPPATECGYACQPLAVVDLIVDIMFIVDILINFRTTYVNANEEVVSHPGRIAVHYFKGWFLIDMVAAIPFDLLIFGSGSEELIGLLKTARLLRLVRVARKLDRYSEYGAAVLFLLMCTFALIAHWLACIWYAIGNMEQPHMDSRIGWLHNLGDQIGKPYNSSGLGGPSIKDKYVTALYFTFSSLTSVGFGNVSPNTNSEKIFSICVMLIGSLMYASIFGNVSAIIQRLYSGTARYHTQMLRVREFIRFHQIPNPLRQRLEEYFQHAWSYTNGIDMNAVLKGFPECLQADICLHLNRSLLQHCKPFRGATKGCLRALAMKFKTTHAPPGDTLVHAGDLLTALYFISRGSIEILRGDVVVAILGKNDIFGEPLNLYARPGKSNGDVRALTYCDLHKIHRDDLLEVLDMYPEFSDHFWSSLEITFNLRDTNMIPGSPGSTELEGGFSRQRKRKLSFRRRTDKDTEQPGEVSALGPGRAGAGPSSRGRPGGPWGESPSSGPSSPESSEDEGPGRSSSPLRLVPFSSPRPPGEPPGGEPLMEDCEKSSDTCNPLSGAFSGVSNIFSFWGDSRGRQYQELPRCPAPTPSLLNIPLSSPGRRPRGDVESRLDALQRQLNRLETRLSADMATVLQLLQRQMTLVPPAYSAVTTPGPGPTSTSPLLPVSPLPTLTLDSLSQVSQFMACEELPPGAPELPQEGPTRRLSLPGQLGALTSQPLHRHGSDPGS

For orientation: MIC means the lowest concentration that inhibits growth of the organism. A lower MIC goes with greater potency. The IC50 is the concentration that inhibits the measured activity by half. Higher therefore signals lower potency. Turning to `O=C1COc2ccc(N3CC(CCNC4Cc5cccc(Cl)c5C4)OC3=O)nc2N1` (stereo not given), the MIC came out at 4 µg/mL (≈ 9.33 µM) against Acinetobacter baumannii, 16 µg/mL (≈ 37.3 µM) with Klebsiella pneumoniae, 16 µg/mL (≈ 37.3 µM) against Pseudomonas aeruginosa and 2 µg/mL (≈ 4.66 µM) in the series with Escherichia coli. Moreover, in series [1], the “inhibition (INH)” value is given as “Active”. At DNA gyrase [2], this compound gave an IC50 of 290 nM.
Regarding `N#Cc1cccc2c1CC(CNCCC1CN(c3ccc4c(n3)NC(=O)CO4)C(=O)O1)C2` (stereo not given), the MIC is 0.125 µg/mL (≈ 0.288 µM) with Acinetobacter baumannii, 1 µg/mL (≈ 2.31 µM) against Klebsiella pneumoniae, 0.5 µg/mL (≈ 1.15 µM) against Pseudomonas aeruginosa and at most 0.06 µg/mL with Escherichia coli. For the same compound, the 50% inhibitory concentration (IC50) in series [1] was 900 nM; against DNA gyrase [2], 21 nM; in series [3], over 100000 nM; against DNA gyrase [4], 100 nM; in [5] it was 160 nM.
Take `O=C1COc2ccc(N3CC(CCNCC4Cc5cccc(Cl)c5C4)OC3=O)nc2N1` (stereo not given): the MIC is 0.125 µg/mL (≈ 0.282 µM) against Acinetobacter baumannii, 2 µg/mL (≈ 4.52 µM) against Klebsiella pneumoniae, 2 µg/mL (≈ 4.52 µM) in the series with Pseudomonas aeruginosa and 0.125 µg/mL (≈ 0.282 µM) in the series with Escherichia coli. The “inhibition (INH)” value in [1] was “Active”. At DNA gyrase [2], this compound showed an IC50 of 90 nM.
`O=c1cc(NCC2CN(CC3Cc4ccnc(Cl)c4C3)C2)c2cc(F)ccc2o1` (stereo not given): the MIC stood at 4 µg/mL (≈ 9.66 µM) against Acinetobacter baumannii, 32 µg/mL (≈ 77.3 µM) against Klebsiella pneumoniae, 8 µg/mL (≈ 19.3 µM) in the series with Pseudomonas aeruginosa and 2 µg/mL (≈ 4.83 µM) against Escherichia coli. Also, in series [1], the “inhibition (INH)” value is “Active”. The compound further yielded an IC50 at DNA gyrase [2] of 160 nM.
For `O=C1COc2ccc(N3CC(CNCC4Cc5cccc(Cl)c5C4)OC3=O)nc2N1` (stereo not given), the minimal inhibitory concentration (MIC) came out at 1 µg/mL (≈ 2.33 µM) in the series on Acinetobacter baumannii, 32 µg/mL (≈ 74.6 µM) against Klebsiella pneumoniae, 8 µg/mL (≈ 18.7 µM) in the series with Pseudomonas aeruginosa and 0.5 µg/mL (≈ 1.17 µM) with Escherichia coli. In series [1], the “inhibition (INH)” value is on record as “Active”. Moreover, the IC50 on DNA gyrase [2] stood at 230 nM.
As for `O=C1COc2ccc(N3CC(CNCCC4Cc5cccc(Cl)c5C4)OC3=O)nc2N1` (stereo not given), the minimum inhibitory concentration (MIC) with Acinetobacter baumannii amounted to 0.25 µg/mL (≈ 0.564 µM); against Klebsiella pneumoniae, 4 µg/mL (≈ 9.03 µM); with Pseudomonas aeruginosa it was 1 µg/mL (≈ 2.26 µM); in the series with Escherichia coli, 0.25 µg/mL (≈ 0.564 µM). Moreover, in series [1], the “inhibition (INH)” value is recorded as “Active”. Also, the midpoint of inhibition at DNA gyrase [2], the IC50, lay at 90 nM.
Regarding `O=C1COc2ccc(N3CC(CCCNC4Cc5ccccc5C4)OC3=O)nc2N1` (stereo not given), the minimum inhibitory concentration (MIC) turned out to be 8 µg/mL (≈ 19.6 µM) in the series with Acinetobacter baumannii, 16 µg/mL (≈ 39.2 µM) against Klebsiella pneumoniae, 8 µg/mL (≈ 19.6 µM) with Pseudomonas aeruginosa and 2 µg/mL (≈ 4.9 µM) against Escherichia coli. For the same compound, in series [1], the “inhibition (INH)” value was “Active”. The compound also gave an IC50 at DNA gyrase [2] of 270 nM.
As to `N#Cc1cccc2c1CC(NCCCC1CN(c3ccc4c(n3)NC(=O)CO4)C(=O)O1)C2` (stereo not given), the MIC against Acinetobacter baumannii worked out at 0.5 µg/mL (≈ 1.15 µM); with Klebsiella pneumoniae it was 2 µg/mL (≈ 4.61 µM); against Pseudomonas aeruginosa, 2 µg/mL (≈ 4.61 µM); against Escherichia coli, 0.25 µg/mL (≈ 0.577 µM). Besides, in [1], the “inhibition (INH)” value is “Active”. This compound had an IC50 against DNA gyrase [2] of 57 nM.
Turning to `O=C1COc2ccc(N3CC(CCNCC4Cc5ccccc5C4)OC3=O)nc2N1` (stereo not given), the minimum inhibitory concentration (MIC) came out at 2 µg/mL (≈ 4.9 µM) in the series with Acinetobacter baumannii, 8 µg/mL (≈ 19.6 µM) in the series on Klebsiella pneumoniae, 8 µg/mL (≈ 19.6 µM) in the series on Pseudomonas aeruginosa and 1 µg/mL (≈ 2.45 µM) with Escherichia coli. In addition, the “inhibition (INH)” value in [1] was “Active”. The IC50 at DNA gyrase [2] was 180 nM.
In the case of `O=C1COc2ccc(N3CC(CCNCC4Cc5cccc(F)c5C4)OC3=O)nc2N1` (stereo not given), the MIC is 0.5 µg/mL (≈ 1.17 µM) against Acinetobacter baumannii, 4 µg/mL (≈ 9.38 µM) against Klebsiella pneumoniae, 4 µg/mL (≈ 9.38 µM) in the series on Pseudomonas aeruginosa and 0.5 µg/mL (≈ 1.17 µM) against Escherichia coli. Moreover, the “inhibition (INH)” value in series [1] is recorded as “Active”. The compound further returned a 50% inhibitory concentration (IC50) on DNA gyrase [2] of 100 nM.
On to `O=C1COc2ccc(N3CC(CCCNC4Cc5cccc(F)c5C4)OC3=O)nc2N1` (stereo not given), for which the minimal inhibitory concentration (MIC) with Acinetobacter baumannii was 1 µg/mL (≈ 2.34 µM); in the series with Klebsiella pneumoniae it was 4 µg/mL (≈ 9.38 µM); with Pseudomonas aeruginosa it was 4 µg/mL (≈ 9.38 µM); in the series with Escherichia coli it was 0.5 µg/mL (≈ 1.17 µM). The “inhibition (INH)” value in [1] is recorded as “Active”. This compound displayed an IC50 against DNA gyrase [2] of 120 nM.
In the case of `O=C1COc2ccc(N3CC(CNC4Cc5cccc(Cl)c5C4)OC3=O)nc2N1` (stereo not given), the MIC against Acinetobacter baumannii was 4 µg/mL (≈ 9.64 µM); against Klebsiella pneumoniae it was over 64 µg/mL; in the series on Pseudomonas aeruginosa it was over 64 µg/mL; in the series with Escherichia coli, 8 µg/mL (≈ 19.3 µM). Also, the “inhibition (INH)” value in series [1] was “Active”. At DNA gyrase [2], 580 nM corresponded to half-maximal inhibition (IC50).
As for `O=C1COc2ccc(N3CC(CCCNC4Cc5cccc(Cl)c5C4)OC3=O)nc2N1` (stereo not given), the MIC with Acinetobacter baumannii was found to be 0.5 µg/mL (≈ 1.13 µM); in the series with Klebsiella pneumoniae it was 2 µg/mL (≈ 4.52 µM); against Pseudomonas aeruginosa, 2 µg/mL (≈ 4.52 µM); against Escherichia coli, 0.25 µg/mL (≈ 0.564 µM). Besides, the “inhibition (INH)” value in series [1] is “Active”. Moreover, inhibition on DNA gyrase [2] was half-maximal at 72 nM (IC50).
`O=C1COc2ccc(N3CC(CCNCCC4Cc5cccc(Cl)c5C4)OC3=O)nc2N1` (stereo not given): the minimal inhibitory concentration (MIC) in the series on Acinetobacter baumannii turned out to be 1 µg/mL (≈ 2.19 µM); against Klebsiella pneumoniae, 8 µg/mL (≈ 17.5 µM); in the series on Pseudomonas aeruginosa, 4 µg/mL (≈ 8.75 µM); in the series with Escherichia coli, 0.5 µg/mL (≈ 1.09 µM). The “inhibition (INH)” value in [1] is listed as “Active”. In addition, on DNA gyrase [2], it took 120 nM to reach half-maximal inhibition (IC50).
For the compound `O=C1COc2ccc(N3CC(CCCNC4CCc5c(Cl)cccc54)OC3=O)nc2N1` (stereo not given), the MIC with Acinetobacter baumannii was determined as 8 µg/mL (≈ 18.1 µM); in the series with Klebsiella pneumoniae it was 16 µg/mL (≈ 36.1 µM); with Pseudomonas aeruginosa, 8 µg/mL (≈ 18.1 µM); against Escherichia coli it was 2 µg/mL (≈ 4.52 µM). In series [1], the “inhibition (INH)” value is reported as “Active”. For the same compound, on DNA gyrase [2], the IC50 was 190 nM.
As for `O=C1COc2ccc(N3CC(CCCNC4Cc5ccc(Cl)cc5C4)OC3=O)nc2N1` (stereo not given), the MIC was found to be 4 µg/mL (≈ 9.03 µM) with Acinetobacter baumannii, 8 µg/mL (≈ 18.1 µM) in the series on Klebsiella pneumoniae, 16 µg/mL (≈ 36.1 µM) against Pseudomonas aeruginosa and 2 µg/mL (≈ 4.52 µM) against Escherichia coli. In addition, the “inhibition (INH)” value in series [1] is “Active”. On DNA gyrase [2], this compound returned a half-maximal inhibitory concentration (IC50) of 250 nM.
For the compound `O=C1COc2ccc(N3CC(CCCNC4Cc5ccc(F)cc5C4)OC3=O)nc2N1` (stereo not given), the MIC in the series on Acinetobacter baumannii came to 4 µg/mL (≈ 9.38 µM); in the series with Klebsiella pneumoniae, 8 µg/mL (≈ 18.8 µM); in the series on Pseudomonas aeruginosa, 16 µg/mL (≈ 37.5 µM); against Escherichia coli, 1 µg/mL (≈ 2.34 µM). For the same compound, the “inhibition (INH)” value in series [1] is recorded as “Active”. Further, half-maximal inhibition against DNA gyrase [2] (IC50) was put at 160 nM.
